Measurements from ChEMBL document CHEMBL1153278, “Discovery of novel non-peptidic beta-alanine piperazine amide derivatives and their optimization to achiral, easily accessible, potent and selective somatostatin sst1 receptor antagonists” (Bioorg Med Chem Lett, 2009).

Key:
[1] = target: Somatostatin receptor type 1 (Rattus norvegicus, UniProt P28646); assay: Binding affinity to rat sst1 receptor
Outline: (§1)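 Receptor binding run on rat sst1 and sst2 and on human sst1–sst5; affinities given as pKd, mean ± SEM of 3–6 experiments.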

[2] = Ratio of drug level in brain to plasma in mouse at 10 umol/kg, iv and 30 umol/kg, po; assay type: ADME, organism-based
Outline: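 Pharmacokinetic study in mice given a single intravenous dose or an oral dose. Drug concentrations were measured in plasma and brain over time after each route. The brain/plasma concentration ratio was derived for each route.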

[3] = target: Somatostatin receptor type 4 (Homo sapiens, UniProt P31391); assay: Binding affinity to human sst4 receptor; outline: as §1
Chain of Somatostatin receptor type 4 (P31391 whole entry): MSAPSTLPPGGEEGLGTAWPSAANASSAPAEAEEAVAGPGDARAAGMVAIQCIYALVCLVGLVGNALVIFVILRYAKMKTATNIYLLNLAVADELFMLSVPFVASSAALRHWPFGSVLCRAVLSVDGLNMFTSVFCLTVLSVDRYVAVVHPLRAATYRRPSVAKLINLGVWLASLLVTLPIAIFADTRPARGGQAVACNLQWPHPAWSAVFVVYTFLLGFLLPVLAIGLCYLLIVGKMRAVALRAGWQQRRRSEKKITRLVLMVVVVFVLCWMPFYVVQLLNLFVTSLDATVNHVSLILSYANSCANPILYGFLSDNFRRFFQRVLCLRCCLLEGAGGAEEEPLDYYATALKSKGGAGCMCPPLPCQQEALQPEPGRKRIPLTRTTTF

[4] = target: T1, Cytochrome P450 1A2 (Homo sapiens, UniProt P05177); assay: Inhibition of human CYP1A2 by microplate-based direct fluorometric assay; assay type: ADME
T1 sequence (P05177 whole entry): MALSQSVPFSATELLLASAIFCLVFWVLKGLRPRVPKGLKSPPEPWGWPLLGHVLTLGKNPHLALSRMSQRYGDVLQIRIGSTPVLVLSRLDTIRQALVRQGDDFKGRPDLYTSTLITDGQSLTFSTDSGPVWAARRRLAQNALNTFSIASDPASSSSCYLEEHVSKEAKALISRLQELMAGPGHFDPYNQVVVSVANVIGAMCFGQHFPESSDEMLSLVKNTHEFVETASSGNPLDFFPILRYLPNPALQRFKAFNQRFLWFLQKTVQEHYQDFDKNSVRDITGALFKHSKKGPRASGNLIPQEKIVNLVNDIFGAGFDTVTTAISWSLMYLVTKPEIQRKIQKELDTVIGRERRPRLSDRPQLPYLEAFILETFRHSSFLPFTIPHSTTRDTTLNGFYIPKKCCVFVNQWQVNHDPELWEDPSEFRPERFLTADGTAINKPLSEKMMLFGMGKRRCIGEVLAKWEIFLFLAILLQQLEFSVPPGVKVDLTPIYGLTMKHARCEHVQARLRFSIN

[5] = target: Cytochrome P450 3A4 (Homo sapiens, UniProt P08684); assay: Inhibition of human CYP3A4 by microplate-based direct fluorometric assay; assay type: ADME
Chain of Cytochrome P450 3A4 (P08684 whole entry): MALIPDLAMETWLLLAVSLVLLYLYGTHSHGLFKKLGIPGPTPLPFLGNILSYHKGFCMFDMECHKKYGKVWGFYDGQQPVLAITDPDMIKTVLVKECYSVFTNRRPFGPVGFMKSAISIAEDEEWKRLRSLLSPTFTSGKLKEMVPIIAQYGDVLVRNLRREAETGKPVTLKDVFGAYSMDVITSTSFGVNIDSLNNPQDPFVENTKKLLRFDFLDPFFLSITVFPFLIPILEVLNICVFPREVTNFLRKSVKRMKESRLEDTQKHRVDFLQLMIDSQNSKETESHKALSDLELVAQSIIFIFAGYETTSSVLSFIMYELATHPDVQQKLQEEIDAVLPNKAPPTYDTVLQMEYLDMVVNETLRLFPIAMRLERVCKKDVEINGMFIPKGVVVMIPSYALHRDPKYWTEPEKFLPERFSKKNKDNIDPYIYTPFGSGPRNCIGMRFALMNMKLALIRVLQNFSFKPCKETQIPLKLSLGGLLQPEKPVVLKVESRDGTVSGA

[6] = target: Somatostatin receptor type 3 (Homo sapiens, UniProt P32745); assay: Binding affinity to human sst3 receptor; outline: as §1
Chain of Somatostatin receptor type 3 (P32745 whole entry): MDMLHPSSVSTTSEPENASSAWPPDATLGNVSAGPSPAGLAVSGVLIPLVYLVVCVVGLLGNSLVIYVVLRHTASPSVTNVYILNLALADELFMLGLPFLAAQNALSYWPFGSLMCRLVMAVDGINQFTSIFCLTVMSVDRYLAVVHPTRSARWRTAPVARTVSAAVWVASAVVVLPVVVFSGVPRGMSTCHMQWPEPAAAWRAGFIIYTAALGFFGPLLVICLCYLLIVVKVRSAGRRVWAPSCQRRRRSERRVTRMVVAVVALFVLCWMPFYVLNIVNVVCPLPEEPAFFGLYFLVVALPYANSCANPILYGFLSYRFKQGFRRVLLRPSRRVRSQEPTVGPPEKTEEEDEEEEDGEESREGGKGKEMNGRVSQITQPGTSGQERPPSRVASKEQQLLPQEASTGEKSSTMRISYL

[7] = target: Cytochrome P450 2C19 (Homo sapiens, UniProt P33261); assay: Inhibition of human CYP2C19 by microplate-based direct fluorometric assay; assay type: ADME
Chain of Cytochrome P450 2C19 (P33261 whole entry): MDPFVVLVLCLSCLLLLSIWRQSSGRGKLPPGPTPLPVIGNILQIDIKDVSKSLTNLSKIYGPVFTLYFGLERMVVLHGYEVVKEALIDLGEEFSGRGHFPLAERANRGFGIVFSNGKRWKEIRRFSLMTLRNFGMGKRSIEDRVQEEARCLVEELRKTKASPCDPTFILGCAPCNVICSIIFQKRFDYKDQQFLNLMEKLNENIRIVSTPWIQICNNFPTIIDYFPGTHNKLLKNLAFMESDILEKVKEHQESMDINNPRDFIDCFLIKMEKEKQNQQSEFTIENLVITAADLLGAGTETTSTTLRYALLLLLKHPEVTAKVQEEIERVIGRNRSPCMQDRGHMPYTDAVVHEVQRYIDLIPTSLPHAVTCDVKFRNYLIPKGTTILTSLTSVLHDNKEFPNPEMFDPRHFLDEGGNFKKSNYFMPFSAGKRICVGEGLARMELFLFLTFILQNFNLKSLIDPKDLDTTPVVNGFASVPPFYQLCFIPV

[8] = Binding affinity to adrenergic alpha1 receptor
[9] = species on record: Rattus norvegicus; assay: Selectivity for rat sst1 receptor over rat sst2 receptor
[10] = test system: V79; assay: Genotoxicity in Chinese hamster V79 cells by micronucleus test; assay type: toxicity, cell-based, Cricetulus griseus
[11] = target: Somatostatin receptor type 5 (Homo sapiens, UniProt P35346); assay: Binding affinity to human sst5 receptor; outline: as §1
Chain of Somatostatin receptor type 5 (P35346 whole entry): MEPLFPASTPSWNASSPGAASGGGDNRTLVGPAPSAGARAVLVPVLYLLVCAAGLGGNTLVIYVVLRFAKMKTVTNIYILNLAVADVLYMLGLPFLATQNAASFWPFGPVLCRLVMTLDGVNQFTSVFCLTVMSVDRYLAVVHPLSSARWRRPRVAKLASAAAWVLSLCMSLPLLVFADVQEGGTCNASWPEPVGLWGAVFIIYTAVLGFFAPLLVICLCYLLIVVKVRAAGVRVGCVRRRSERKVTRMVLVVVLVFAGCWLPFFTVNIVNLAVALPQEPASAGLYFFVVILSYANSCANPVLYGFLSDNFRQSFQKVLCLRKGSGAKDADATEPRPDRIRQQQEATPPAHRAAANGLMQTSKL

[12] = Apparent terminal half life in mouse plasma at 10 umol/kg, iv and 30 umol/kg, po; assay type: ADME, organism-based; settings: read-out: beta t1/2 (converted)
Outline: (§2)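 Mice dosed by the intravenous and the oral route; drug levels followed in both plasma and brain; apparent terminal half-life taken from plasma; oral bioavailability estimated.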

[13] = target: D(2) dopamine receptor (Homo sapiens, UniProt P14416); assay: Binding affinity to dopamine D2 receptor
Chain of D(2) dopamine receptor (P14416 whole entry): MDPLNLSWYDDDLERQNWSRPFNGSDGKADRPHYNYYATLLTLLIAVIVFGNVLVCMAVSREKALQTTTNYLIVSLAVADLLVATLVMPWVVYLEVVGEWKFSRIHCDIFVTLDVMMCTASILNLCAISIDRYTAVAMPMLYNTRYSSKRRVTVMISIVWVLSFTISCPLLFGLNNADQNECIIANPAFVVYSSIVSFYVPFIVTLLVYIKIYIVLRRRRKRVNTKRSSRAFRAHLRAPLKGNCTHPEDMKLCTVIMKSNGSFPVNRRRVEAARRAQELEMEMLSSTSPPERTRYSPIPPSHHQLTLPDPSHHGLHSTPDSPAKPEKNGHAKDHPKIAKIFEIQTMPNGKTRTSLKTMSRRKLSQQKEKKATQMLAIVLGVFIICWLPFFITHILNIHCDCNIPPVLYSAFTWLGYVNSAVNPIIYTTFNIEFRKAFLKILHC

[14] = target: T2, Somatostatin receptor type 1 (Homo sapiens, UniProt P30872); assay: Binding affinity to human sst1 receptor; outline: as §1
T2 sequence (P30872 whole entry): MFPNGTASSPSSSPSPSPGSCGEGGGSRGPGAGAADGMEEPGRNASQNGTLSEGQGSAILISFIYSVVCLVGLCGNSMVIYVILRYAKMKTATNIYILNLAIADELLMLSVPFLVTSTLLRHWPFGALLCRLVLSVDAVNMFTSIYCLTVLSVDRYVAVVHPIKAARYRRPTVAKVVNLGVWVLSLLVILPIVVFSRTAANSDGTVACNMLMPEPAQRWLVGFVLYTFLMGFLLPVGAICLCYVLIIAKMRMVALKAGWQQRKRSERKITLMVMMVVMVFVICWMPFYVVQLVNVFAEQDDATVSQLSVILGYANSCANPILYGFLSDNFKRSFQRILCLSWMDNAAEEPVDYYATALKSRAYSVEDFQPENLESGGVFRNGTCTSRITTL

[15] = target: Somatostatin receptor type 2 (Rattus norvegicus, UniProt P30680); assay: Binding affinity to rat sst2 receptor; outline: as §1
Chain of Somatostatin receptor type 2 (Rattus norvegicus, UniProt P30680) (P30680 whole entry): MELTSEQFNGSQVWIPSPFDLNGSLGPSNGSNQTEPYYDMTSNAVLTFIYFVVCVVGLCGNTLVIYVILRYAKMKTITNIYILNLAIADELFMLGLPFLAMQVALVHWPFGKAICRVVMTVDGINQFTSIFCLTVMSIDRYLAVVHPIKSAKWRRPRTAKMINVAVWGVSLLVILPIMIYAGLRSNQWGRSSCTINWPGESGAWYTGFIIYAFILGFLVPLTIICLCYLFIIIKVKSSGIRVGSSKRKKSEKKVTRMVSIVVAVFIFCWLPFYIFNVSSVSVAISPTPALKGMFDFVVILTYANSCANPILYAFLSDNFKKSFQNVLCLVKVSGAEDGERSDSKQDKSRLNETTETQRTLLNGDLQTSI

[16] = target: T2, Somatostatin receptor type 1; assay: Antagonist activity at human sst1 receptor assessed as inhibition of forskolin-stimulated cAMP accumulation by luciferase assay; assay type: functional
[17] = Tmax in mouse at 10 umol/kg, iv and 30 umol/kg, po; assay type: ADME, organism-based; settings: in vivo; outline: as §2
[18] = target: T3, D(4) dopamine receptor (Homo sapiens, UniProt P21917); assay: Binding affinity to dopamine D4 receptor
T3 sequence (P21917 whole entry): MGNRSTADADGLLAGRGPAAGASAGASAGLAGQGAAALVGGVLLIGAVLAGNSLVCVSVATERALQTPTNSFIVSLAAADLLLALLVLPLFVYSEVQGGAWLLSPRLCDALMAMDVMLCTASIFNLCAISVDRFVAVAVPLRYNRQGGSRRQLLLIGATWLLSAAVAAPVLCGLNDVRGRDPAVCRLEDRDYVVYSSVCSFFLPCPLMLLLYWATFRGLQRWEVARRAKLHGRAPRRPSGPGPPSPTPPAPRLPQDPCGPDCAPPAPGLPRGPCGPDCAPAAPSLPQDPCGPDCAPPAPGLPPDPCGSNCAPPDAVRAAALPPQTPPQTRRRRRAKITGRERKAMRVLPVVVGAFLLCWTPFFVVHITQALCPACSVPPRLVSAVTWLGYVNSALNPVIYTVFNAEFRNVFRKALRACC

[19] = target: Somatostatin receptor type 2 (Homo sapiens, UniProt P30874); assay: Binding affinity to human sst2 receptor; outline: as §1
Chain of Somatostatin receptor type 2 (Homo sapiens, UniProt P30874) (P30874 whole entry): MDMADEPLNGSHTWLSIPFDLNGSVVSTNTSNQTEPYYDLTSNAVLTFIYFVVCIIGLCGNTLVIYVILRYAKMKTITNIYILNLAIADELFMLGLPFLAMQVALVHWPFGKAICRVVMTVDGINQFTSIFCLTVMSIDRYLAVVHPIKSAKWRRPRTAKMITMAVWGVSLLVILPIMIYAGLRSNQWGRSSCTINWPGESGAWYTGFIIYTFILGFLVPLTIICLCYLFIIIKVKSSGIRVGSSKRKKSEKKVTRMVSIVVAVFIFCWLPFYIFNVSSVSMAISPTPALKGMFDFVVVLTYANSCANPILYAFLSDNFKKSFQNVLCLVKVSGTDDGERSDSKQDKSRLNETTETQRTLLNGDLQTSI

[20] = target: Cytochrome P450 2D6 (Homo sapiens, UniProt P10635); assay: Inhibition of human CYP2D6 by microplate-based direct fluorometric assay; assay type: ADME
Chain of Cytochrome P450 2D6 (P10635 whole entry): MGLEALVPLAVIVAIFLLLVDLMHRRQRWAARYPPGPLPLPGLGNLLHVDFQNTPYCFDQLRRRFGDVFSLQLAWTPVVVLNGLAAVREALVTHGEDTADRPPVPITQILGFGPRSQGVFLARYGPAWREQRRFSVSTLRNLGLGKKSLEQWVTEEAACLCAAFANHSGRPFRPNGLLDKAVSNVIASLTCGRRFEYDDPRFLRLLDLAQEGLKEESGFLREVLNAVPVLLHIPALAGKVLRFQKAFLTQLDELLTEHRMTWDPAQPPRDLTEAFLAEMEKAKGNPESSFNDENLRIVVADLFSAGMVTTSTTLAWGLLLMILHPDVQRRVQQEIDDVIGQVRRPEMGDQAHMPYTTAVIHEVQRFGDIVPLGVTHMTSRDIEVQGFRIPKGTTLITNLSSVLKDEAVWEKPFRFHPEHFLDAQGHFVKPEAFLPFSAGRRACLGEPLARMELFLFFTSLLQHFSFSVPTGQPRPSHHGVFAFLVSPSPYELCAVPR

[21] = Oral bioavailability in mouse at 30 umol/kg; assay type: ADME, organism-based; settings: in vivo; outline: as §2
[22] = target: Somatostatin receptor type 1 (Rattus norvegicus) (UniProt P28646); assay: Antagonist activity at rat sst1 receptor assessed as inhibition of forskolin-stimulated cAMP accumulation by luciferase assay; assay type: functional
Chain of Somatostatin receptor type 1 (Rattus norvegicus) (P28646 whole entry): as the sequence (P30872 whole entry) above, with S8P, S11T, P16S, S20G, G25V, G26C, A32S, A45S, T385A, T389S counted along it

Chain of Somatostatin receptor type 1 (Rattus norvegicus, UniProt P28646) (P28646 whole entry): as the sequence (P30872 whole entry) above, with S8P, S11T, P16S, S20G, G25V, G26C, A32S, A45S, T385A, T389S counted along it

Row | SMILES | Kd [1] | Kd [15] | other results
1 | CN(CCC(=O)N1CCN(c2ccc(F)c(F)c2)CC1)CCC1c2ccccc2Oc2ccccc21 | 0.000776 µM | 6.46 µM | Kp [2]: > 1; Kd [3]: 3.39 µM; IC50 [4]: > 10 µM; IC50 [5]: > 10 µM; Kd [6]: 2.82 µM; IC50 [7]: > 10 µM; pKd [8]: 6.55; fold change (FC) [9]: > 10000; Activity [10]: Non-toxic; Kd [11]: 14.5 µM; half-life [12]: 11 h; Kd [13]: 0.49 µM; Kd [14]: 0.00162 µM; pKb [16]: 8.13; Tmax [17]: 1 h; Kd [18]: 0.49 µM; Kd [19]: 6.92 µM; IC50 [20]: < 1 µM; bioavailability [21]: 19%; pKb [22]: 7.93
2 | CN(CCC(=O)N1CCN(c2ccc3c(c2)OCO3)CC1)CCC1c2ccccc2-c2ccccc21 | 0.00457 µM | – | –
3 | CN(CCC(=O)N1CCN(c2ccc(=O)n(C)n2)CC1)CCC1c2ccccc2-c2ccccc21 | 0.00661 µM | – | –
4 | CN(CCC(=O)N1CCN(c2ccc([N+](=O)[O-])cc2)CC1)CCc1ccc2ccccc2c1 | 0.275 µM | 16.6 µM | –
5 | CN(CCC(=O)N1CCN(c2ccccc2Cl)CC1)CCC1c2ccccc2-c2ccccc21 | 0.024 µM | – | –
6 | C=CCN(CCC(=O)N1CCN(c2ccc([N+](=O)[O-])cc2)CC1)CCC1c2ccccc2-c2ccccc21 | 0.00708 µM | 4.07 µM | –
7 | CN(CCC(=O)N1CCN(c2ccc(F)cc2F)CC1)CCC1c2ccccc2-c2ccccc21 | 0.00331 µM | – | –
8 | CN(CCC(=O)N1CCN(c2ccc([N+](=O)[O-])cc2)CC1)CCC1c2ccccc2Oc2ccccc21 | 0.000891 µM | 6.76 µM | fold change (FC) [9]: > 1000
9 | CN(CCC(=O)N1CCN(c2cccc(Cl)c2)CC1)CCC1c2ccccc2-c2ccccc21 | 0.0178 µM | – | –
10 | CN(CCC(=O)N1CCN(c2ccc(Cl)cc2)CC1)CCC1c2ccccc2-c2ccccc21 | 0.0017 µM | – | –
11 | CN(CCC(=O)N1CCN(c2ccc3nonc3c2)CC1)CCC1c2ccccc2-c2ccccc21 | 0.000741 µM | 4.17 µM | Kd [3]: 1.15 µM; Kd [6]: 1.2 µM; fold change (FC) [9]: > 10000; Kd [14]: 0.00263 µM; Kd [19]: 4.17 µM
12 | CN(CCC(=O)N1CCN(c2ccc([N+](=O)[O-])cc2)CC1)CCC1c2ccccc2Sc2ccccc21 | 0.0126 µM | 6.03 µM | –
13 | CN(CCC(=O)N1CCN(c2ccc([N+](=O)[O-])cc2)CC1)CCC1c2ccccc2Cc2ccccc21 | 0.0295 µM | 18.6 µM | –
14 | CN(CCC(=O)N1CCN(c2ccncc2)CC1)CCC1c2ccccc2-c2ccccc21 | 0.0214 µM | – | –
15 | CN(CCC(=O)N1CCN(c2ccc3nonc3c2)CC1)CCC1c2ccccc2Oc2ccccc21 | 0.000324 µM | 8.13 µM | Kd [3]: 1.45 µM; Kd [6]: 1.62 µM; fold change (FC) [9]: > 10000; Kd [14]: 0.00214 µM
16 | CN(CCC(=O)N1CCN(c2cccc(F)c2)CC1)CCC1c2ccccc2-c2ccccc21 | 0.00363 µM | – | –
17 | CN(CCC(=O)N1CCN(c2ccc(C(F)(F)F)cc2)CC1)CCC1c2ccccc2-c2ccccc21 | 0.0316 µM | – | –

Row | SMILES | Kd [1] | Kd [15] | other results
18 | CN(CCC(=O)N1CCN(c2ccc([N+](=O)[O-])cc2)CC1)CCC1c2ccccc2-c2ccccc21 | 0.000708 µM | 6.92 µM | fold change (FC) [9]: > 1000
19 | CN(CCC(=O)N1CCN(c2ccc([N+](=O)[O-])cc2)CC1)CCC(c1ccccc1)c1ccccc1 | 0.0138 µM | 8.32 µM | –
20 | CN(CCC(=O)N1CCN(c2ccc([N+](=O)[O-])cc2)CC1)CCC1c2ccccc2C=Cc2ccccc21 | 0.0115 µM | 5.13 µM | –
21 | Cc1cccc(C)c1N1CCN(C(=O)CCN(C)CCC2c3ccccc3-c3ccccc32)CC1 | > 1 µM | – | –
22 | CCN(CCC(=O)N1CCN(c2ccc([N+](=O)[O-])cc2)CC1)CCC1c2ccccc2-c2ccccc21 | 0.000955 µM | 1.82 µM | –
23 | O=C(CCN(CCC1c2ccccc2-c2ccccc21)CC1CC1)N1CCN(c2ccc([N+](=O)[O-])cc2)CC1 | 0.0457 µM | 6.92 µM | –
24 | CN(CCC(=O)N1CCN(c2cccc(=O)n2C)CC1)CCC1c2ccccc2-c2ccccc21 | 0.00214 µM | – | –
25 | CN(CCC(=O)N1CCN(c2ccc(F)cc2)CC1)CCC1c2ccccc2-c2ccccc21 | 0.00195 µM | – | –
26 | CN(CCC(=O)N1CCN(c2cccc(C(F)(F)F)c2)CC1)CCC1c2ccccc2-c2ccccc21 | 0.0617 µM | – | –
27 | CN(CCC(=O)N1CCN(c2ccc([N+](=O)[O-])cc2)CC1)CCn1c2ccccc2c2ccccc21 | 0.331 µM | 14.5 µM | –
28 | CN(CCC(=O)N1CCN(c2ccc([N+](=O)[O-])cc2)CC1)CCc1cccc2ccccc12 | 0.0776 µM | 8.71 µM | –
29 | CN(CCC(=O)N1CCN(c2ccc(Cl)c(Cl)c2)CC1)CCC1c2ccccc2-c2ccccc21 | 0.00191 µM | – | –
30 | CN(CCC(=O)N1CCN(c2ccc(F)c(F)c2)CC1)CCC1c2ccccc2-c2ccccc21.Cl | 0.000575 µM | 19.5 µM | Kp [2]: > 1; Kd [3]: 2.4 µM; IC50 [4]: > 10 µM; IC50 [5]: > 10 µM; Kd [6]: 2.69 µM; IC50 [7]: > 10 µM; pKd [8]: 6.53; fold change (FC) [9]: > 10000; Activity [10]: Non-toxic; half-life [12]: 6 h; Kd [13]: 0.776 µM; Kd [14]: 0.00537 µM; pKb [16]: 8.46; Tmax [17]: 1 h; Kd [18]: 0.126 µM; Kd [19]: 12.3 µM; IC50 [20]: 1.3 µM; bioavailability [21]: 7%; pKb [22]: 8.55
31 | CN(CCC(=O)N1CCN(c2ccc([N+](=O)[O-])cc2)CC1)CCC1c2ccccc2CCc2ccccc21 | 0.0182 µM | 3.47 µM | fold change (FC) [9]: > 100
32 | CC(C)N(CCC(=O)N1CCN(c2ccc([N+](=O)[O-])cc2)CC1)CCC1c2ccccc2-c2ccccc21 | 0.00468 µM | 0.912 µM | –
33 | CN(CCC(=O)N1CCN(c2ccccc2C#N)CC1)CCC1c2ccccc2-c2ccccc21 | 0.00457 µM | – | –
34 | CN(CCC(=O)N1CCN(c2ccc3nccn3n2)CC1)CCC1c2ccccc2-c2ccccc21 | 0.0011 µM | – | –
